# Data reported in ChEMBL document CHEMBL3860059, “Design, Synthesis, and Biological Evaluation of First-in-Class Dual Acting Histone Deacetylases (HDACs) and Phosphodiesterase 5 (PDE5) Inhibitors for the Treatment of Alzheimer's Disease” (J Med Chem, 2016).
# Experiments:
# [1] = Cytotoxicity against human THLE2 cells assessed as reduction in cell viability after 72 hrs by ATP Vialight assay; type: toxicity, cell-based, THLE-2; settings: read-out: LC50
# In short: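 Immortalized human liver THLE-2 cells in BEGM with 0.7 μg/mL phosphoethanolamine, 0.5 ng/mL EGF, antibiotics and 10% FBS, seeded at 10,000 cells/well and left 24 h at 37 °C. Compounds were added at final 0–100 μM in 1% DMSO for 72 h. Cellular ATP was read by luminescence after 45 min lysis.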
# [2] = Passive membrane permeability of the compound at 50 uM after 18 hrs by PAMPA; type: ADME; settings: read-out: Peff
# In short: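 PAMPA: 50 μM donor solution in PBS/EtOH 70:30 over PVDF membrane precoated with PBL/dodecane (20 mg/mL); PBS/EtOH acceptor; 18 h at 20 °C without shaking; duplicates; donor and acceptor concentrations by UV absorbance corrected against vehicle.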
# [3] = molecular target: Histone deacetylase 1 (Homo sapiens, UniProt Q13547); assay: Inhibition of full length recombinant human C-terminal His/Flag-tagged HDAC1 expressed in baculovirus infected Sf9 cells using fluorogenic HDAC substrate after 30 mins by fluorescence analysis
# Histone deacetylase 1, sequence (Q13547 whole entry): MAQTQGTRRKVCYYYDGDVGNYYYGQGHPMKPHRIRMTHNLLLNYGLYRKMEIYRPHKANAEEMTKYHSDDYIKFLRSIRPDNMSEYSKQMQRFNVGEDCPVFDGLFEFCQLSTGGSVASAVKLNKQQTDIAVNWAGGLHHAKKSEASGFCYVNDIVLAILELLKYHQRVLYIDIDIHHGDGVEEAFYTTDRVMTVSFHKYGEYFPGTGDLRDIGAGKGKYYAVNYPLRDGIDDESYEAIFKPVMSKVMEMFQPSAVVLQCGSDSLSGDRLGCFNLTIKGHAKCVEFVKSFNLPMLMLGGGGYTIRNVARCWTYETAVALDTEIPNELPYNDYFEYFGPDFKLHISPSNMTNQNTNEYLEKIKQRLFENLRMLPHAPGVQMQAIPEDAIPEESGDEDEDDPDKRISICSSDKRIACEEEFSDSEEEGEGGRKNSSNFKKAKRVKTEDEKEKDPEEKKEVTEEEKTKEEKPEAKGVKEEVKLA
# In short: (§1)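 Full-length human recombinant HDAC1 (0.4 μg/mL final), HDAC2 (1.5 μg/mL), HDAC3/NCOR2 (0.1 μg/mL) or HDAC6 (3.6 μg/mL) with 10 μM fluorogenic acetyl-lysine substrate and 0.1 mg/mL BSA, 1% DMSO, 30 min at 37 °C; lysine developer 20 min at room temperature; fluorescence ex 355/em 460 nm. Vehicle = positive control, no enzyme = negative; IC50 from curve fit.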
# [4] = molecular target: cGMP-specific 3',5'-cyclic phosphodiesterase (Homo sapiens, UniProt O76074); assay: Inhibition of full length recombinant human N-terminal GST-tagged PDE5A1 expressed in baculovirus infected Sf9 cells using cGMP as substrate after 30 mins by HTRF assay
# [5] = molecular target: Histone deacetylase 2 (Homo sapiens, UniProt Q92769); assay: Inhibition of full length recombinant human C-terminal His-tagged HDAC2 expressed in baculovirus infected Sf9 cells using fluorogenic HDAC substrate after 30 mins by fluorescence analysis; in short: as §1
# Histone deacetylase 2, sequence (Q92769 whole entry): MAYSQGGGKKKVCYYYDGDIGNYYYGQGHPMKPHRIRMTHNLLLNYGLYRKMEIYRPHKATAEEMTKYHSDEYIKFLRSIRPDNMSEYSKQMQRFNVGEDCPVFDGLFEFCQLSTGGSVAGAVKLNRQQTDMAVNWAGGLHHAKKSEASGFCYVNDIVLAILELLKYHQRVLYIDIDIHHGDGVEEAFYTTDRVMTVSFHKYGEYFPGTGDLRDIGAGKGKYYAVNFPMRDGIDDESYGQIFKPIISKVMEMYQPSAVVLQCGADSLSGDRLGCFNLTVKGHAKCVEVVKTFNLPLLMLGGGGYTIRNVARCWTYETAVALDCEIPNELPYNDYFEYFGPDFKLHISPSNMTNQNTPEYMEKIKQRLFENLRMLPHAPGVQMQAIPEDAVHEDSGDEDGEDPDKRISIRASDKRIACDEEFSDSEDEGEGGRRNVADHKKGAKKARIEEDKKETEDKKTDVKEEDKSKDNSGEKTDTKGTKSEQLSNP
# [6] = Cytotoxicity against mouse primary glial cells assessed as reduction in cell viability after 72 hrs by luminescence based ATPlite assay; type: toxicity; settings: read-out: LC50
# In short: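 Primary neuron/glia cultures from embryonic mouse brain were grown 5 days at 37 °C (5% CO2) to allow neuron formation. Compounds were then added at final 0–100 μM in 1% DMSO for 72 h. Cellular ATP was read by luminescence after 10 min with reagent at room temperature.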
# [7] = Selectivity ratio of pLC50 for mouse primary glial cells to pLC50 for human THLE2 cells; type: ADME, cell-based; settings: mouse primary glial cells versus THLE2 cells
# [8] = molecular target: T1, Protein deacetylase HDAC6 (Homo sapiens, UniProt Q9UBN7); assay: Inhibition of full length recombinant human N-terminal GST tagged HDAC6 expressed in baculovirus infected Sf9 cells using fluorogenic HDAC substrate after 30 mins by fluorescence analysis; in short: as §1
# T1 sequence (Q9UBN7 whole entry): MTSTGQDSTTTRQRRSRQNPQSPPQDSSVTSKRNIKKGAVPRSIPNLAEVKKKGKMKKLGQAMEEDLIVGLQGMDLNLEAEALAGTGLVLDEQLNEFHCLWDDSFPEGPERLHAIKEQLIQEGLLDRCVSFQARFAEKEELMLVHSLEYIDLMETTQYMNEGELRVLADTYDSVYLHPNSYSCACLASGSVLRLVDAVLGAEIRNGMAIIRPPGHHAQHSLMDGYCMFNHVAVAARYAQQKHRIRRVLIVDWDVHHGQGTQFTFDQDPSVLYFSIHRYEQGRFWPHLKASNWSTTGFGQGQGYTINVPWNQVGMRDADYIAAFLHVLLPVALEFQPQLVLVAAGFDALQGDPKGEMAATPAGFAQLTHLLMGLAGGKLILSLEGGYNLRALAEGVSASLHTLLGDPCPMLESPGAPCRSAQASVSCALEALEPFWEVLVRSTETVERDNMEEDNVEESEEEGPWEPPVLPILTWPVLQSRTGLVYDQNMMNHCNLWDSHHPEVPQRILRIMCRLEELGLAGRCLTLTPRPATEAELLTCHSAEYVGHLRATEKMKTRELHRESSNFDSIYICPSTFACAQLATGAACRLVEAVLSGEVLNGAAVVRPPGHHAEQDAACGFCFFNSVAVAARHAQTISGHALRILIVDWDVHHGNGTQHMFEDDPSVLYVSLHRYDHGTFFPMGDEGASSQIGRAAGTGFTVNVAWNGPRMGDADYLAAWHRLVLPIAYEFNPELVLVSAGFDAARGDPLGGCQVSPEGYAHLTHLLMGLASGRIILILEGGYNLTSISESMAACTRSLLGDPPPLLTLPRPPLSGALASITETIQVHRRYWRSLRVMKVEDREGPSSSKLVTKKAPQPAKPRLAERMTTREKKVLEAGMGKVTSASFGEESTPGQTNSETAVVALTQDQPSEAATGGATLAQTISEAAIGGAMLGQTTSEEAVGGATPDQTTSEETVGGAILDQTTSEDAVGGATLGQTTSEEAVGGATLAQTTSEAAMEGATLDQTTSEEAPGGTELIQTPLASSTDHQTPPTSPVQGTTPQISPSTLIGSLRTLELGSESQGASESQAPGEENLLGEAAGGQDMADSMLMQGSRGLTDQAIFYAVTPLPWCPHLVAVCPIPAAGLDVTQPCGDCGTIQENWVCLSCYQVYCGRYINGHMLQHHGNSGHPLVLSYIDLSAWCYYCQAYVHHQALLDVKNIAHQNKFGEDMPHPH
# [9] = molecular target: Histone deacetylase 3/Nuclear receptor corepressor 2 (HDAC3/NCoR2) (Homo sapiens, UniProt O15379); assay: Inhibition of full length recombinant human C-terminal His-tagged HDAC3/N-terminal GST-tagged NCOR2 (395 to 489 residues) expressed in baculovirus infected Sf9 cells using fluorogenic HDAC substrate after 30 mins by fluorescence analysis
# Histone deacetylase 3/Nuclear receptor corepressor 2 (HDAC3/NCoR2), sequence (O15379 whole entry, the tested form may be a part): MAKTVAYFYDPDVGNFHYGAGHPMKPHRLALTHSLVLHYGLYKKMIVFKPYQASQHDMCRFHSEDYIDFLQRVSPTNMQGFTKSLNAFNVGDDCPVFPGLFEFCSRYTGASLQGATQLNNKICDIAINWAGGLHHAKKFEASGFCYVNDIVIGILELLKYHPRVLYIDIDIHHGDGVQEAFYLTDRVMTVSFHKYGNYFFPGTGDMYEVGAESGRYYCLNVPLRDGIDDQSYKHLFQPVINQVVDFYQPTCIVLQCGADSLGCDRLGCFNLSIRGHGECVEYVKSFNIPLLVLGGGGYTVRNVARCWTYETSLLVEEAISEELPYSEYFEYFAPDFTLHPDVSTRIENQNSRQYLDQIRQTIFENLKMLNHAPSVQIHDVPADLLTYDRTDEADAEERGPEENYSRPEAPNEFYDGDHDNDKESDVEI
# Histone deacetylase 3/Nuclear receptor corepressor 2 (HDAC3/NCoR2), sequence (Q9Y618 whole entry, further chain, the tested form may be a part): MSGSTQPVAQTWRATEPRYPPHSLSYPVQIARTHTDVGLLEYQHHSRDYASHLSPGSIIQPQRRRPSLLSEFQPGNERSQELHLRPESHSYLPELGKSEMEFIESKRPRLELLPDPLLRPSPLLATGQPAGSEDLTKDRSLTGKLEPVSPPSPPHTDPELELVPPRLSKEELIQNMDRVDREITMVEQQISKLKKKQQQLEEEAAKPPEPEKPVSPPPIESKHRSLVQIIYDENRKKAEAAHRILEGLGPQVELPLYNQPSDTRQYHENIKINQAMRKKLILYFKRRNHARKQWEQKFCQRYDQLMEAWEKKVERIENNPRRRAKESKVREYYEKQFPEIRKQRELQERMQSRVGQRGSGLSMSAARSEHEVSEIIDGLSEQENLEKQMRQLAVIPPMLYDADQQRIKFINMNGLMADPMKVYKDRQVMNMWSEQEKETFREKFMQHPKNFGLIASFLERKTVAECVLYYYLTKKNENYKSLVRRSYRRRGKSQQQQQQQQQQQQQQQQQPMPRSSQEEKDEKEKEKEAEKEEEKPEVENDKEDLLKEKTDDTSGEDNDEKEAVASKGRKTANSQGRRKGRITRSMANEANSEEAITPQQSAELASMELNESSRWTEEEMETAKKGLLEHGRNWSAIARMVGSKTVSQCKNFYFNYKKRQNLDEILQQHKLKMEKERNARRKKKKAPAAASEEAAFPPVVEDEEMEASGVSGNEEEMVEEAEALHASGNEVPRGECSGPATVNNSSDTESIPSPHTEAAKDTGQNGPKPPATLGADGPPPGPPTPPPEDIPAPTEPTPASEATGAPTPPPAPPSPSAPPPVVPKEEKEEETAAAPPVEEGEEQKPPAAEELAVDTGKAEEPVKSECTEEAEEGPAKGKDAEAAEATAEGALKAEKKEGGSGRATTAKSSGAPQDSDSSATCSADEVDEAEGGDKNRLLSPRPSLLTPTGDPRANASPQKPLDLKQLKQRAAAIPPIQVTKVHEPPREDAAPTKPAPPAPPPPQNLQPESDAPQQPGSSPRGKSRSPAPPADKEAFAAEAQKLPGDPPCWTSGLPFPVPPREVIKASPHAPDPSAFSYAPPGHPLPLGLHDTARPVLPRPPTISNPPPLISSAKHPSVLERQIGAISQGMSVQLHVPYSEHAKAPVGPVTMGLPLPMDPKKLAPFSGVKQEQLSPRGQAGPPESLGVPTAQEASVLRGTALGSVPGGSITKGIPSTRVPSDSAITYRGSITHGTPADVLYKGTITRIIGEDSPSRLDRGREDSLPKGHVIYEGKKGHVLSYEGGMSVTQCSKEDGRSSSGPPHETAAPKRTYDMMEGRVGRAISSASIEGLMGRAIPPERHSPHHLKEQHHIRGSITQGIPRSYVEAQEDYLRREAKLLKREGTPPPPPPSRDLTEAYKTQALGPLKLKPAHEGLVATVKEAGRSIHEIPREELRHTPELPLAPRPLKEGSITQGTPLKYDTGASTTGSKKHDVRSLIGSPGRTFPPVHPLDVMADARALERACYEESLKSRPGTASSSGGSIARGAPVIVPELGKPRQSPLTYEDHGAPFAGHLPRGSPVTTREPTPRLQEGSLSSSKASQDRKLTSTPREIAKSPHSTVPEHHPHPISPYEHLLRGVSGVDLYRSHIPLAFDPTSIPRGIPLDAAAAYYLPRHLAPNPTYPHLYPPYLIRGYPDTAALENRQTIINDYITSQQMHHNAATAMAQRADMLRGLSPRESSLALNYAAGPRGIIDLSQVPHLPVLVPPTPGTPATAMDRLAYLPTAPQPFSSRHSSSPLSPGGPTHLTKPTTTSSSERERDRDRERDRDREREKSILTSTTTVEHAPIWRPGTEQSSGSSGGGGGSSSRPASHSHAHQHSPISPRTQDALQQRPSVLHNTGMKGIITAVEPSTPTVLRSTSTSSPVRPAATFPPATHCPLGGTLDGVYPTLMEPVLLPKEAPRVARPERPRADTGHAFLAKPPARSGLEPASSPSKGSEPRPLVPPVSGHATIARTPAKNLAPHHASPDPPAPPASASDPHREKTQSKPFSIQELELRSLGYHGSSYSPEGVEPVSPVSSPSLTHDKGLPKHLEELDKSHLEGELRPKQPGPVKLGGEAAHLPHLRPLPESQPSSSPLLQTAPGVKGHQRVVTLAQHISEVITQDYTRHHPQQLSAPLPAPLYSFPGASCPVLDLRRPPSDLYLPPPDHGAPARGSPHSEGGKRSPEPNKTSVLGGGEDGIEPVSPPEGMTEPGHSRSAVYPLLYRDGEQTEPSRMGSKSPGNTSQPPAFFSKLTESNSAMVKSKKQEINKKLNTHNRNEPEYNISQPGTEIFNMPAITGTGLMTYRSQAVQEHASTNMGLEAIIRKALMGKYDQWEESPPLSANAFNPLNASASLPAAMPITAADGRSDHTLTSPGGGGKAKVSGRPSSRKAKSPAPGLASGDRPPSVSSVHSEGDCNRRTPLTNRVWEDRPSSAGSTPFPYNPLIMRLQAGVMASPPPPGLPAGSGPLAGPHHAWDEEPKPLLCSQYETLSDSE
# [10] = Selectivity ratio of pIC50 for full length recombinant human N-terminal GST tagged HDAC6 expressed in baculovirus infected Sf9 cells to pIC50 for full length recombinant human C-terminal His/Flag-tagged HDAC1 expressed in baculovirus infected Sf9 cells
# [11] = Selectivity ratio of pIC50 for full length recombinant human C-terminal His/Flag-tagged HDAC1 expressed in baculovirus infected Sf9 cells to pIC50 for full length recombinant human N-terminal GST tagged HDAC6 expressed in baculovirus infected Sf9 cells
# [12] = Dissociation constant, pKa of the compound; type: physicochemical
# [13] = Lipophilicity, log D of the compound at pH 7.4; type: physicochemical; settings: buffer
SMILES,CC50 at 72 h [1] [µM],"Papp at 18 h, 50 µM [2] [×10⁻⁶ cm/s]",IC50 [3] [µM],IC50 [4] [µM],IC50 [5] [µM],CC50 at 72 h [6] [µM],selectivity ratio [7],IC50 [8] [µM],IC50 [9] [µM],Ratio pIC50 [10],Ratio pIC50 [11],pKa [12],logD [13]
CCCc1nn(C)c2c(=O)[nH]c(-c3cc(N4CCC(CC(=O)NO)CC4)ccc3OCC)nc12,88.7,0.49,5.86,0.065,> 20,> 100,< 0.4,1.09,,,,,
CCCc1nn(C)c2c(=O)[nH]c(-c3cc(S(=O)(=O)N4CCN(c5ncc(C(=O)NO)cn5)CC4)ccc3OCC)nc12,1.46,0.72,0.008,0.003,0.117,2.15,< 0.4,0.268,0.036,> 1,,,
CCCc1nn(C)c2c(=O)[nH]c(-c3cc(S(=O)(=O)NC4CCN(c5ncc(C(=O)NO)cn5)CC4)ccc3OCC)nc12,11.9,0.1,0.057,0.0006,0.341,4.95,< 0.4,0.059,0.054,,,,
CN1CC(=O)N2[C@H](c3ccc4c(c3)OCO4)c3[nH]c4ccccc4c3C[C@@H]2C1=O,60.3,2.68,,,,110,,,,,,,
CCCc1nn(C)c2c(=O)[nH]c(-c3cc(C4CC(C(=O)NO)C4)ccc3OCC)nc12 (stereo not drawn),,1.37,0.554,0.017,1.86,,< 0.4,0.13,,,> 0.6,,
CCCc1nn(C)c2c(=O)[nH]c(-c3cc(CC4CCN(c5ccc(C(=O)NO)cc5)CC4)ccc3OCC)nc12,,,> 20,0.121,> 20,,,> 20,,,,8.73,
CCCc1nn(C)c2c(=O)[nH]c(-c3cc(CC4CCN(c5ccc(C(=O)NO)cn5)CC4)ccc3OCC)nc12,,,1.88,0.057,6.43,,,0.395,,,,8.29,
CCCc1nn(C)c2c(=O)[nH]c(-c3cc(S(=O)(=O)N4CCN(Cc5ccc(/C=C/C(=O)NO)cc5)CC4)ccc3OCC)nc12,,,1.34,0.002,6.97,,,0.089,,,> 1,,
CCCc1nn(C)c2c(=O)[nH]c(-c3cc(CC4CCN(c5ncc(C(=O)NO)cn5)CC4)ccc3OCC)nc12,,0.41,0.063,0.007,0.335,,< 0.4,1.25,0.051,1.4,,7.85,
CCCc1nn(C)c2c(=O)[nH]c(-c3cc(S(=O)(=O)Nc4ccc(/C=C/C(=O)NO)cc4)ccc3OCC)nc12,27.4,0.23,0.356,0.001,1.31,30.3,< 0.4,0.084,,,,,
O=C(CCCCCCC(=O)Nc1ccccc1)NO [VORINOSTAT],3.59,0.23,,,,4.91,,,,,,,2
